Measured values: ChEMBL document CHEMBL3769316, “Discovery of novel heteroarylmethylcarbamodithioates as potent anticancer agents: Synthesis, structure-activity relationship analysis and biological evaluation” (Eur J Med Chem, 2016)
Activity calls are given as the source filed them. The rule behind the calls is not given here.

Key:
Type in all cases: functional, cell-based
[1] = Cytotoxicity against human Bel7402 cells after 72 hrs by alamar blue assay; conditions: Bel-7402, 72 h
Method in brief: (§1)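 Cells seeded and cultured overnight, then exposed to compound at varying concentrations for 72 h. Cells were then incubated 2-4 h in medium containing 10% Alamar blue, and fluorescence was read at ex 530/em 590 nm. Dose-response curves used at least five concentrations, and IC50 (50% growth inhibition) was taken from these curves. Culture was at 37 °C.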

[2] = tested on: SK-BR-3; assay: Cytotoxicity against human SK-BR-3 cells after 72 hrs by alamar blue assay; conditions: SK-BR-3, 72 h; method in brief: as §1
[3] = tested on: MDA-MB-468; assay: Cytotoxicity against human MDA-MB-468 cells after 72 hrs by alamar blue assay; conditions: MDA-MB-468, 72 h; method in brief: as §1
[4] = Cytotoxicity against human HL60 cells after 72 hrs by alamar blue assay; conditions: HL-60, 72 h; method in brief: as §1
[5] = tested on: PC-3; assay: Induction of mitotic arrest in human PC3 cells assessed as increase in supernumerary centrosome formation at 40 nM after 6 hrs using DAPI staining by immunofluorescence-based laser scanning confocal microscopy
Method in brief: (§2)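 PC-3 cells on confocal dishes were exposed 6 h to compound (2 µM) or taxol (40 nM), then fixed in 4% paraformaldehyde overnight at 4 °C and blocked. They were stained overnight at 4 °C with anti-β-tubulin and anti-γ-tubulin (1:100 each), then 1 h with Alexa Fluor 488/647 secondaries, and co-stained for DNA. Spindles and centrosomes were imaged by confocal microscopy.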

[6] = tested on: PC-3; assay: Induction of mitotic arrest in human PC3 cells assessed as increase in multipolar spindle formation at 40 nM after 6 hrs using DAPI staining by immunofluorescence-based laser scanning confocal microscopy; method in brief: as §2
[7] = tested on: PC-3; assay: Induction of mitotic arrest in human PC3 cells assessed as increase in MPM-2 level at 40 nM after 24 hrs by Western blot method
Method in brief: (§3)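 PC-3 cells were treated 24 h with compound (0.5-4 µM) or taxol (40 nM) as positive control, then lysed in RIPA with PMSF and protease inhibitors. Lysates were run on SDS-PAGE and transferred to PVDF, which was blocked with 5% milk for 1 h. Membranes were probed overnight at 4 °C for MPM-2 (1:1000), phospho-H3 (1:600) or β-actin (1:1000), followed by HRP secondary and chemiluminescence.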

[8] = tested on: PC-3; assay: Induction of mitotic arrest in human PC3 cells assessed as increase in histone H3 phosphorylation at Ser10 at 40 nM after 24 hrs by Western blot method; method in brief: as §3

S=C(NCc1cccnc1)SCCc1nc2ccccc2[nH]1
IC50 [1]: 9.3 µM
IC50 [2]: 1.69 µM
IC50 [3]: 11.5 µM

CCCCOC(=O)CCSC(=S)NCc1cccnc1
IC50 [1]: 6.35 µM
IC50 [2]: 4.46 µM
IC50 [3]: 12.8 µM

S=C(NCc1cccnc1)SCCc1nnc(-c2cc3ccccc3s2)o1
IC50 [1]: 6.89 µM
IC50 [2]: 5.32 µM
IC50 [3]: 6.77 µM

N#CCCSC(=S)NCc1cnc2ccccc2c1
IC50 [4]: 5.18 µM
IC50 [1]: 96.4 µM

CC1(C)OB(CCCSC(=S)NCc2cccnc2)OC1(C)C
IC50 [1]: 4.27 µM
IC50 [2]: 6.82 µM
IC50 [3]: 6.62 µM

S=C(NCc1cccnc1)SCCc1nnc(-c2ccco2)o1
IC50 [1]: 1.59 µM
IC50 [2]: 0.81 µM
IC50 [3]: 3.32 µM

Cc1c(CNC(=S)SCCC#N)cnn1-c1ccccc1
IC50 [4]: 6.05 µM
IC50 [1]: 24.9 µM

S=C(NCc1cccnc1)SCCc1nc(-c2ccccc2)no1
IC50 [1]: 2.8 µM
IC50 [2]: 1.29 µM
IC50 [3]: 10.1 µM

COc1ccc(-c2nnc(CCSC(=S)NCc3cccnc3)o2)cc1
IC50 [1]: 1.54 µM
IC50 [2]: 2.96 µM
IC50 [3]: 5.22 µM

Fc1ccccc1-c1nnc(CCSC(=S)NCc2cccnc2)o1
IC50 [1]: 5.54 µM
IC50 [2]: 4.69 µM
IC50 [3]: 3.42 µM

S=C(NCc1cccnc1)SCCc1nc2ccccc2o1
IC50 [1]: 2.88 µM
IC50 [2]: 0.82 µM
IC50 [3]: 4.3 µM

OCCSC(=S)NCc1cccnc1
IC50 [1]: 3.65 µM
IC50 [2]: 1.32 µM
IC50 [3]: 6.61 µM

N#CCCSC(=S)NCc1cnc(N2CCOCC2)nc1
IC50 [4]: 5.03 µM
IC50 [1]: 22.4 µM

S=C(NCc1cccnc1)SCCc1nnc(-c2cnccn2)o1
IC50 [1]: 1.43 µM
IC50 [2]: 1.29 µM
IC50 [3]: 1.71 µM

S=C(NCc1cccnc1)SCCc1nnc(-c2ccc3ccccc3n2)o1
IC50 [1]: 1.95 µM
IC50 [2]: 0.79 µM
IC50 [3]: 3.5 µM

S=C(NCc1cccnc1)SCCc1nnc(-c2ccc(Cl)cc2)o1
IC50 [1]: 1.26 µM
IC50 [2]: 0.86 µM
IC50 [3]: 1.98 µM

CCOP(=O)(CCSC(=S)NCc1cccnc1)OCC
IC50 [1]: 50.8 µM
IC50 [2]: 51 µM
IC50 [3]: 60.4 µM

Cc1cc(-c2nnc(CCSC(=S)NCc3cccnc3)o2)no1
IC50 [1]: 1.68 µM
IC50 [2]: 1.73 µM
IC50 [3]: 6.14 µM

FC(F)(F)c1ccc(-c2nnc(CCSC(=S)NCc3cccnc3)o2)cc1
IC50 [1]: 1.22 µM
IC50 [2]: 2.4 µM
IC50 [3]: 5.49 µM

O=C(CCSC(=S)NCc1cccnc1)NCc1ccccc1
IC50 [1]: > 100 µM
IC50 [2]: > 100 µM
IC50 [3]: > 100 µM

Cn1cccc1CNC(=S)SCCC#N
IC50 [4]: 282 µM
IC50 [1]: 227 µM

O=[N+]([O-])c1ccc(-c2nnc(CCSC(=S)NCc3cccnc3)o2)cc1
IC50 [1]: 1.84 µM
IC50 [2]: 1.54 µM
IC50 [3]: 4.6 µM

S=C(NCc1cccnc1)SCCc1nnc(-c2cccs2)o1
IC50 [1]: 1.34 µM
IC50 [2]: 1.07 µM
IC50 [3]: 3.41 µM

O=S(=O)(O)CCCSC(=S)NCc1cccnc1
IC50 [1]: 6.59 µM
IC50 [2]: 6.77 µM
IC50 [3]: 11.1 µM

CN1CCOc2cc(CNC(=S)SCCC#N)cnc21
IC50 [4]: 82.8 µM
IC50 [1]: 327 µM

CC(=O)O[C@H]1C(=O)[C@@]2(C)[C@H]([C@H](OC(=O)c3ccccc3)[C@]3(O)C[C@H](OC(=O)[C@H](O)[C@@H](NC(=O)c4ccccc4)c4ccccc4)C(C)=C1C3(C)C)[C@]1(OC(C)=O)CO[C@@H]1C[C@@H]2O
Activity [5]: Active
Activity [6]: Active
Activity [7]: Active
Activity [8]: Active

N#CCCSC(=S)NCc1cncs1
IC50 [4]: 109 µM
IC50 [1]: 296 µM

N#CCCSC(=S)NCc1nnc(-c2ccccc2)s1
IC50 [4]: 11.8 µM
IC50 [1]: 18.7 µM

S=C(NCc1cccnc1)SCCc1nnc(-c2cc[nH]c2)o1
IC50 [1]: 1.17 µM
IC50 [2]: 0.82 µM
IC50 [3]: 2.04 µM

S=C(NCc1cccnc1)SCCc1nc2ccccc2s1
IC50 [1]: 3.56 µM
IC50 [2]: 1.39 µM
IC50 [3]: 9.71 µM

N#CCCSC(=S)NCc1nnc(-c2ccccc2)o1
IC50 [4]: 14.2 µM
IC50 [1]: 25.7 µM

N#CCCSC(=S)NCc1cccnc1
IC50 [4]: 0.74 µM
IC50 [1]: 1.03 µM
IC50 [2]: 2.84 µM
IC50 [3]: 9.53 µM

S=C(NCc1cccnc1)SCCc1nnn[nH]1
IC50 [1]: 57.7 µM
IC50 [2]: > 100 µM
IC50 [3]: > 100 µM

Cc1nc(-c2ccccc2)oc1CNC(=S)SCCC#N
IC50 [4]: 7.88 µM
IC50 [1]: 17.9 µM

S=C(NCc1cccnc1)SCCc1nnc(-c2ccsc2)o1
IC50 [1]: 1.23 µM
IC50 [2]: 1.03 µM
IC50 [3]: 3.26 µM

O=C(O)CCSC(=S)NCc1cccnc1
IC50 [1]: 7.42 µM
IC50 [2]: 7.97 µM
IC50 [3]: 9.32 µM

NC(=O)CCSC(=S)NCc1cccnc1
IC50 [1]: 3.33 µM
IC50 [2]: 1.16 µM
IC50 [3]: 4.63 µM

CC(=O)CCSC(=S)NCc1cccnc1
IC50 [1]: 3.43 µM
IC50 [2]: 1.12 µM
IC50 [3]: 4.22 µM

S=C(NCc1cccnc1)SCCc1nnc(-c2cccnc2)o1
IC50 [1]: 1.37 µM
IC50 [2]: 0.8 µM
IC50 [3]: 3.16 µM

Cc1cc(CNC(=S)SCCC#N)n(C)n1
IC50 [4]: 4.17 µM
IC50 [1]: 4.26 µM

S=C(NCc1cccnc1)SCCc1nnc(-c2ccc3ncccc3c2)o1
IC50 [1]: 1.79 µM
IC50 [2]: 0.85 µM
IC50 [3]: 1.69 µM

S=C(NCc1cccnc1)SCCn1nc2ccccc2n1
IC50 [1]: 2.66 µM
IC50 [2]: 0.98 µM
IC50 [3]: 11.6 µM
